{"source": "paper PMC11336813", "about": "(Heliyon, 2024)", "key": {"[1]": {"system": "CYP3A4", "details": "human liver microsomes; cited from earlier work"}, "[2]": {"system": "CYP2C9", "details": "human liver microsomes; cited from earlier work"}, "[3]": {"system": "CYP2C19", "details": "human liver microsomes; cited from earlier work"}, "[4]": {"details": "cited from earlier work"}, "[5]": {"details": "cited from earlier work", "remark": "listed apart in the source"}, "[6]": {"test": "Free", "type": "in vivo, children with epilepsy", "outline": "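Children aged 0–16 y on an unchanged oral PER dose for ≥4 weeks, dosed in the evening. Blood (2 mL, EDTA) drawn 8:00–10:00 a.m. next day, spun 1 610 ×g for 5 min, and plasma stored at −80 °C. Plasma (200 μL) ultrafiltered at 13 680 ×g for 20 min at 4 °C. Ultrafiltrate (40 μL) plus PER-D5 internal standard was methanol-precipitated, then run on C18 reversed-phase positive-mode MRM against a least-squares linear calibration.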"}, "[7]": {"system": "plasma proteins", "details": "cited from earlier work"}, "[8]": {"type": "physicochemical", "details": "n = 5"}, "[9]": {"test": "Total PER plasma concentration by HPLC-MS/MS", "type": "in vivo, children with epilepsy"}, "[10]": {"details": "57 plasma samples, steady state"}, "[11]": {"details": "Group A: cotherapy enzyme inducers, n = 11"}, "[12]": {"details": "Group B: cotherapy not strong enzyme inducers/not inhibitors, n = 10"}, "[13]": {"details": "Group C: cotherapy enzyme inhibitors (VPA), n = 31"}, "[14]": {"details": "Group D: cotherapy enzyme inducers + VPA, n = 5"}, "[15]": {"details": "patient No. 25, PER 5 mg·d^−1 with VPA"}}, "note": "Where two headings read alike, the source gives them in different places.", "data": [{"smiles": "CCCC(CCC)C(=O)O", "note": "[VPA, valproic acid]", "values": [{"measurement": "Inhibitory effect on CYP3A4", "setting": "[1]", "value": "minor inhibitory effects"}, {"measurement": "Inhibition of CYP2C9 activity", "setting": "[2]", "value": "potent inhibition"}, {"measurement": "Inhibitory effect on CYP2C19", "setting": "[3]", "value": "minor inhibitory effects"}]}, {"smiles": "N#Cc1ccccc1-c1cc(-c2ccccn2)cn(-c2ccccc2)c1=O", "note": "[PER, Perampanel]", "values": [{"measurement": "Reference range of blood (total) PER concentration", "setting": "[4]", "value": "86 to 1000", "unit": "ng/mL"}, {"measurement": "Plasma half-life", "setting": "[5]", "value": "approximately 105 h"}, {"measurement": "Decrease of mean PER AUC values", "setting": "[5]; with OXC", "value": 50, "unit": "%"}, {"measurement": "Decrease in blood concentration", "setting": "[5]; with drugs that induce liver CYP3A4/5", "value": "2–3 fold"}, {"measurement": "Decrease in PER plasma concentrations", "setting": "[5]; with enzyme-induced AEDs (OXC, CBZ, PHB)", "value": "2–3 fold"}, {"measurement": "Free concentration, range", "setting": "[6]; [10]", "value": "0.42 to 23.14", "unit": "ng/mL"}, {"measurement": "Free concentration, mean ± SD", "setting": "[6]; 57 plasma samples, steady state, oral PER 2.00–8.00 mg·d^−1", "value": "8.09 ± 5.85", "unit": "ng/mL"}, {"measurement": "Free PER concentration, mean ± SD", "setting": "[6]; [11]", "value": "4.80 ± 3.70", "unit": "ng/mL"}, {"measurement": "Free PER concentration, mean ± SD", "setting": "[6]; [12]", "value": "5.28 ± 5.57", "unit": "ng/mL"}, {"measurement": "Free PER concentration, mean ± SD", "setting": "[6]; [13]", "value": "9.84 ± 5.66", "unit": "ng/mL"}, {"measurement": "Free PER concentration, mean ± SD", "setting": "[6]; [14]", "value": "10.09 ± 7.54", "unit": "ng/mL"}, {"measurement": "Free PER concentration, mean ± SD", "setting": "[6]; VPA cotherapy, n = 36", "value": "9.87 ± 5.83", "unit": "ng/mL"}, {"measurement": "Free drug PER concentration", "setting": "[6]; child No. 38, PER 2 mg·d^−1", "value": 1.95, "unit": "ng/mL"}, {"measurement": "Free PER concentration, mean ± SD", "setting": "[6]; not VPA cotherapy, n = 21", "value": "5.03 ± 4.57", "unit": "ng/mL"}, {"measurement": "Free drug PER concentration", "setting": "[6]; [15]", "value": 17.71, "unit": "ng/mL"}, {"measurement": "Bound to plasma proteins", "setting": "[7]; after oral administration", "value": 95, "unit": "%"}, {"measurement": "Free PER available to exert pharmacological effects", "setting": "[7]", "value": 5, "unit": "%"}, {"measurement": "Autosampler 5°C-8 h (x̄ ± s)", "setting": "[8]; nominal 1 ng·mL^−1", "value": "1.03 ± 0.05", "unit": "ng/mL"}, {"measurement": "frozen at −20 °C for 15 days (x̄ ± s)", "setting": "[8]; nominal 1 ng·mL^−1", "value": "0.96 ± 0.09", "unit": "ng/mL"}, {"measurement": "frozen at −20 °C for 30 days (x̄ ± s)", "setting": "[8]; nominal 1 ng·mL^−1", "value": "0.96 ± 0.08", "unit": "ng/mL"}, {"measurement": "frozen at −80 °C for 45 days (x̄ ± s)", "setting": "[8]; nominal 1 ng·mL^−1", "value": "0.97 ± 0.02", "unit": "ng/mL"}, {"measurement": "frozen at −80 °C for 60 days (x̄ ± s)", "setting": "[8]; nominal 1 ng·mL^−1", "value": "0.95 ± 0.07", "unit": "ng/mL"}, {"measurement": "Short-term 4 h (x̄ ± s)", "setting": "[8]; nominal 1 ng·mL^−1, room temperature (about 25 °C) 4 h", "value": "1.01 ± 0.09", "unit": "ng/mL"}, {"measurement": "Freeze-thaw Stability (x̄ ± s)", "setting": "[8]; nominal 1 ng·mL^−1, three freeze–thaw cycles (−20 °C/room temperature)", "value": "1.02 ± 0.05", "unit": "ng/mL"}, {"measurement": "Autosampler 5°C-8 h (x̄ ± s)", "setting": "[8]; nominal 10 ng·mL^−1", "value": "9.99 ± 0.37", "unit": "ng/mL"}, {"measurement": "frozen at −20 °C for 15 days (x̄ ± s)", "setting": "[8]; nominal 10 ng·mL^−1", "value": "9.99 ± 0.22", "unit": "ng/mL"}, {"measurement": "frozen at −20 °C for 30 days (x̄ ± s)", "setting": "[8]; nominal 10 ng·mL^−1", "value": "9.79 ± 0.21", "unit": "ng/mL"}, {"measurement": "frozen at −80 °C for 45 days (x̄ ± s)", "setting": "[8]; nominal 10 ng·mL^−1", "value": "10.03 ± 0.38", "unit": "ng/mL"}, {"measurement": "frozen at −80 °C for 60 days (x̄ ± s)", "setting": "[8]; nominal 10 ng·mL^−1", "value": "10.85 ± 0.38", "unit": "ng/mL"}, {"measurement": "Short-term 4 h (x̄ ± s)", "setting": "[8]; nominal 10 ng·mL^−1, room temperature 4 h", "value": "9.94 ± 0.42", "unit": "ng/mL"}, {"measurement": "Freeze-thaw Stability (x̄ ± s)", "setting": "[8]; nominal 10 ng·mL^−1, three freeze–thaw cycles", "value": "9.99 ± 0.08", "unit": "ng/mL"}, {"measurement": "Autosampler 5°C-8 h (x̄ ± s)", "setting": "[8]; nominal 40 ng·mL^−1", "value": "37.53 ± 1.46", "unit": "ng/mL"}, {"measurement": "frozen at −20 °C for 15 days (x̄ ± s)", "setting": "[8]; nominal 40 ng·mL^−1", "value": "39.06 ± 1.06", "unit": "ng/mL"}, {"measurement": "frozen at −20 °C for 30 days (x̄ ± s)", "setting": "[8]; nominal 40 ng·mL^−1", "value": "38.87 ± 1.52", "unit": "ng/mL"}, {"measurement": "frozen at −80 °C for 45 days (x̄ ± s)", "setting": "[8]; nominal 40 ng·mL^−1", "value": "43.90 ± 1.23", "unit": "ng/mL"}, {"measurement": "frozen at −80 °C for 60 days (x̄ ± s)", "setting": "[8]; nominal 40 ng·mL^−1", "value": "43.64 ± 1.27", "unit": "ng/mL"}, {"measurement": "Short-term 4 h (x̄ ± s)", "setting": "[8]; nominal 40 ng·mL^−1, room temperature 4 h", "value": "38.09 ± 1.40", "unit": "ng/mL"}, {"measurement": "Freeze-thaw Stability (x̄ ± s)", "setting": "[8]; nominal 40 ng·mL^−1, three freeze–thaw cycles", "value": "37.39 ± 0.53", "unit": "ng/mL"}, {"measurement": "Autosampler 5°C-8 h (x̄ ± s)", "setting": "[8]; nominal 120 ng·mL^−1", "value": "113.16 ± 0.76", "unit": "ng/mL"}, {"measurement": "frozen at −20 °C for 15 days (x̄ ± s)", "setting": "[8]; nominal 120 ng·mL^−1", "value": "121.27 ± 3.40", "unit": "ng/mL"}, {"measurement": "frozen at −20 °C for 30 days (x̄ ± s)", "setting": "[8]; nominal 120 ng·mL^−1", "value": "119.85 ± 2.22", "unit": "ng/mL"}, {"measurement": "frozen at −80 °C for 45 days (x̄ ± s)", "setting": "[8]; nominal 120 ng·mL^−1", "value": "130.97 ± 2.18", "unit": "ng/mL"}, {"measurement": "frozen at −80 °C for 60 days (x̄ ± s)", "setting": "[8]; nominal 120 ng·mL^−1", "value": "132.67 ± 1.39", "unit": "ng/mL"}, {"measurement": "Short-term 4 h (x̄ ± s)", "setting": "[8]; nominal 120 ng·mL^−1, room temperature 4 h", "value": "111.97 ± 2.47", "unit": "ng/mL"}, {"measurement": "Freeze-thaw Stability (x̄ ± s)", "setting": "[8]; nominal 120 ng·mL^−1, three freeze–thaw cycles", "value": "115.95 ± 6.88", "unit": "ng/mL"}, {"measurement": "Total concentration, range", "setting": "[9]; [10]", "value": "90.17 to 1867.73", "unit": "ng/mL"}, {"measurement": "Total PER concentration, mean ± SD", "setting": "[9]; [11]", "value": "311.32 ± 190.14", "unit": "ng/mL"}, {"measurement": "Total PER concentration, mean ± SD", "setting": "[9]; [12]", "value": "490.97 ± 255.71", "unit": "ng/mL"}, {"measurement": "Total PER concentration, mean ± SD", "setting": "[9]; [13]", "value": "745.60 ± 415.53", "unit": "ng/mL"}, {"measurement": "Total PER concentration, mean ± SD", "setting": "[9]; [14]", "value": "780.14 ± 459.18", "unit": "ng/mL"}, {"measurement": "Total PER concentration, mean ± SD", "setting": "[9]; VPA cotherapy, n = 36", "value": "750.40 ± 415.02", "unit": "ng/mL"}, {"measurement": "Total drug PER concentration", "setting": "[9]; child No. 38, PER 2 mg·d^−1", "value": 289.24, "unit": "ng/mL"}, {"measurement": "Total PER concentration, mean ± SD", "setting": "[9]; not VPA cotherapy, n = 21", "value": "396.87 ± 236.55", "unit": "ng/mL"}, {"measurement": "Total drug PER concentration", "setting": "[9]; [15]", "value": 1158.38, "unit": "ng/mL"}]}]}
